Source: publication PMC10842602 (Bioorganic & medicinal chemistry, 2023)

Target: T1, WT human SLACK (Homo sapiens, UniProt Q5JUK3)
T1 sequence (Q5JUK3 1-1235 isoform Q5JUK3-3): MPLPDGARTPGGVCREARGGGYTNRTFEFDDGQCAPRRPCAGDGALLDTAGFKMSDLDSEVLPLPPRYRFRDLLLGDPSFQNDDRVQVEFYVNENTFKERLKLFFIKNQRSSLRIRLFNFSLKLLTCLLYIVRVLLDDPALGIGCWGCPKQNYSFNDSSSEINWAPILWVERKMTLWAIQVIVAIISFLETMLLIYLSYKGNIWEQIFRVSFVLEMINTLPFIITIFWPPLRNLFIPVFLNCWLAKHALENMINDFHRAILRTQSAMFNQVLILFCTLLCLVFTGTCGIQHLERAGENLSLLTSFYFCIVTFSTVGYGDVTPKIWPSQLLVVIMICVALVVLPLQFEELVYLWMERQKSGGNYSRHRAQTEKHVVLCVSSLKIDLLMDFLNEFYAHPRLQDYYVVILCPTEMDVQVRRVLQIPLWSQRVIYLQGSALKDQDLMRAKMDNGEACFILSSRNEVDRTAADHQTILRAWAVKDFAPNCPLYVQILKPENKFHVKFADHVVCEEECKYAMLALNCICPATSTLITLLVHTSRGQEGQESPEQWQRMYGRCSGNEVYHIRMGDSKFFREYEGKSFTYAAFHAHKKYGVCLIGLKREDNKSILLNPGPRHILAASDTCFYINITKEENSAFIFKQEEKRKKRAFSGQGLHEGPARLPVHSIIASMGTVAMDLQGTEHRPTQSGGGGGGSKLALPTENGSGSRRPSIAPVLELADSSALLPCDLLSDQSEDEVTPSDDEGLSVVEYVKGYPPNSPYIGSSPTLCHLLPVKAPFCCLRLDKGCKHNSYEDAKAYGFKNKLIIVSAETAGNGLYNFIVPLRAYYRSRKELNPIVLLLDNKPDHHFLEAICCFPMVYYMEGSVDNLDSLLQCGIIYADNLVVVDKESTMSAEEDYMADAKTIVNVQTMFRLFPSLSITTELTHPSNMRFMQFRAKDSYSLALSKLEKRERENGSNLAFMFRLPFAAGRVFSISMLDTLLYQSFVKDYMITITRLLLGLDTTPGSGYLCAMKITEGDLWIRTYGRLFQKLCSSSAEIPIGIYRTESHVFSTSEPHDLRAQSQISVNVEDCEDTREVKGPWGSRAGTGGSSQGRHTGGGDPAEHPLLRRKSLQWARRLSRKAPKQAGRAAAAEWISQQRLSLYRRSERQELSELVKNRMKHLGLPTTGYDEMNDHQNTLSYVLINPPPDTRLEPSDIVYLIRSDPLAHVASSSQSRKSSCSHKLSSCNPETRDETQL
Test: Tl+ flux assay in HEK-293 cells stably expressing WT human SLACK
Type: cell-based
Settings: for IC50 / EC50: CRC; for Mode: Tl+ flux, HEK-293 cells expressing WT SLACK
In short: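 Stably transfected HEK-293 cells expressing wild-type human SLACK; thallium flux read-out. IC50 or EC50 taken from concentration-response curves, and each compound classed as inhibitor, activator or not active. Efficacy is the response amplitude at 30 μM test compound, as a percentage of the maximum response to a reference SLACK inhibitor (for inhibitors) or loxapine (for activators).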

[1] = IC50 for compounds of mode Inh (also cells printed Inactive)

| IC50 / EC50 [1] | Mode | IC50 / EC50 (EC50 for compounds of mode Act) [µM] | SMILES |
| --- | --- | --- | --- |
| Inactive | Inactive | – | CCNc1ccccc1S(=O)(=O)N1CC(c2nc(-c3ccsc3)no2)C1 [Compound 29] |
| – | – | >10 | CCOc1ccccc1C(C)N1CC(c2nc(-c3ccsc3)no2)C1 (stereo not drawn) [Compound 32] |
| – | – | >10 | CCOc1ccccc1S(=O)(=O)N1CC(c2nc(-c3cccc(OC)c3)no2)C1 [Compound 54, 5-(1-((2-Ethoxyphenyl)sulfonyl)azetidin-3-yl)-3-(3-methoxyphenyl)-1,2,4-oxadiazole] |
| – | – | >10 | Cc1nc2c(S(=O)(=O)N3CC(c4nc(-c5ccc(F)cc5)no4)C3)cccn2n1 [Compound 130] |
| 5.8 µM | – | – | O=S(=O)(c1ccccc1OC1CCCC1)N1CC(c2nc(-c3ccc(F)cc3)no2)C1 [Compound 116, 5-(1-((2-(cyclopentyloxy)phenyl)sulfonyl)azetidin-3-yl)-3-(4-fluorophenyl)-1,2,4-oxadiazole] |
| Inactive | Inactive | – | O=S(=O)(c1ccc(C(F)(F)F)cc1)N1CC(c2nc(-c3ccsc3)no2)C1 [Compound 19, 3-(Thiophen-3-yl)-5-(1-((4-(trifluoromethyl)phenyl)sulfonyl)azetidin-3-yl)-1,2,4-oxadiazole] |
| – | – | >10 | CCOc1ccccc1OC(=O)N1CC(c2nc(-c3ccsc3)no2)C1 [Compound 36] |
| – | – | 4.0 | CCOc1ccccc1S(=O)(=O)N1CC(C)(c2nc(-c3ccc(F)cc3)no2)C1 [Compound 69] |
| – | – | >10 | Cc1cccc(S(=O)(=O)N2CC(c3nc(-c4ccsc4)no3)C2)c1 [Compound 21, 3-(Thiophen-3-yl)-5-(1-(m-tolylsulfonyl)azetidin-3-yl)-1,2,4-oxadiazole] |
| – | – | >10 | CCOc1ccccc1CC(=O)N1CC(c2nc(-c3ccsc3)no2)C1 [Compound 34] |
| >10 µM | – | – | CCOc1ccccc1S(=O)(=O)N1CC(c2nc(-c3cccc(C)c3)no2)C1 [Compound 51, 5-(1-((2-Ethoxyphenyl)sulfonyl)azetidin-3-yl)-3-(m-tolyl)-1,2,4-oxadiazole] |
| 9.3 µM | – | – | O=S(=O)(c1ccccc1OCC1CCC1)N1CC(c2nc(-c3ccc(F)cc3)no2)C1 [Compound 110, 5-(1-((2-(Cyclobutylmethoxy)phenyl)sulfonyl)azetidin-3-yl)-3-(4-fluorophenyl)-1,2,4-oxadiazole] |
| – | – | 10 | CCOc1ccccc1S(=O)(=O)N1CC(c2ncc(-c3ccc(F)cc3)o2)C1 [Compound 97] |
| >10 µM | – | – | CCOc1ccccc1S(=O)(=O)N1CC[C@H](c2nc(-c3ccc(F)cc3)no2)C1 [Compound 75] |
| >10 µM | – | – | CCOc1ccccc1S(=O)(=O)[C@H]1C[C@H](c2nc(-c3ccc(F)cc3)no2)C1 [Compound 73b] |
| >10 µM | – | – | CCOc1ccccc1S(=O)(=O)N1CC(c2noc(-c3ccc(F)cc3)n2)C1 [Compound 101] |
| Inactive | Inactive | – | Cc1nnc2c(S(=O)(=O)N3CC(c4nc(-c5ccc(F)cc5)no4)C3)cccn12 [Compound 133] |
| – | – | 6.0 | O=S(=O)(c1ccccc1C(F)(F)F)N1CC(c2nc(-c3ccsc3)no2)C1 [Compound 17, 3-(Thiophen-3-yl)-5-(1-((2-(trifluoromethyl)phenyl)sulfonyl)azetidin-3-yl)-1,2,4-oxadiazole] |
| – | – | 1.9 | CCOc1ccccc1S(=O)(=O)N1CC(c2nc(-c3ccccc3C(F)(F)F)no2)C1 [Compound 47, 5-(1-((2-Ethoxyphenyl)sulfonyl)azetidin-3-yl)-3-(2-(trifluoromethyl)phenyl)-1,2,4-oxadiazole] |
| – | – | >10 | CCOc1ccccc1S(=O)(=O)N1CC(c2nnc(-c3ccc(F)cc3)[nH]2)C1 [Compound 86] |

| IC50 / EC50 [1] | Mode | IC50 / EC50 (EC50 for compounds of mode Act) [µM] | SMILES |
| --- | --- | --- | --- |
| Inactive | Inactive | – | CCOc1ccccc1S(=O)(=O)c1ccc(-c2nc(-c3ccc(F)cc3)no2)cc1 [Compound 77] |
| – | – | >10 | CCOc1ccccc1S(=O)(=O)N1CC(c2nc(-c3ccccc3C)no2)C1 [Compound 50, 5-(1-((2-Ethoxyphenyl)sulfonyl)azetidin-3-yl)-3-(o-tolyl)-1,2,4-oxadiazole] |
| Inactive | Inactive | – | CCOc1ccccc1S(=O)(=O)N1CC(c2nc(-c3nccs3)no2)C1 [Compound 61, 5-(1-((2-Ethoxyphenyl)sulfonyl)azetidin-3-yl)-3-(thiazol-2-yl)-1,2,4-oxadiazole] |
| >10 µM | – | – | O=S(=O)(c1ccccc1N1CCCCC1)N1CC(c2nc(-c3ccc(F)cc3)no2)C1 [Compound 118, 3-(4-Fluorophenyl)-5-(1-((2-(piperidin-1-yl)phenyl)sulfonyl)azetidin-3-yl)-1,2,4-oxadiazole] |
| Inactive | Inactive | – | CCOc1ccccc1S(=O)(=O)N1CC(c2nc(-c3ccc(C)cc3)no2)C1 [Compound 52, 5-(1-((2-Ethoxyphenyl)sulfonyl)azetidin-3-yl)-3-(p-tolyl)-1,2,4-oxadiazole] |
| – | – | >10 | CCOc1ccccc1S(=O)(=O)N1CC(c2nc(-c3ccccc3OC)no2)C1 [Compound 53, 5-(1-((2-Ethoxyphenyl)sulfonyl)azetidin-3-yl)-3-(2-methoxyphenyl)-1,2,4-oxadiazole] |
| – | – | >10 | CCOc1ccccc1S(=O)(=O)N1CC(c2cn(-c3ccc(F)cc3)nn2)C1 [Compound 95] |
| Inactive | Inactive | – | CCOc1ccccc1S(=O)(=O)N1CC(c2nc(-c3cccnc3)no2)C1 [Compound 65, 5-(1-((2-Ethoxyphenyl)sulfonyl)azetidin-3-yl)-3-(pyridin-3-yl)-1,2,4-oxadiazole] |
| 8.0 µM | – | – | CCOc1ccccc1S(=O)(=O)N1CC(c2nc(-c3ccccc3Cl)no2)C1 [Compound 44, 3-(2-Chlorophenyl)-5-(1-((2-ethoxyphenyl)sulfonyl)azetidin-3-yl)-1,2,4-oxadiazole] |
| Inactive | Inactive | – | COc1cccc(S(=O)(=O)N2CC(c3nc(-c4ccsc4)no3)C2)c1 [Compound 24, 5-(1-((3-Methoxyphenyl)sulfonyl)azetidin-3-yl)-3-(thiophen-3-yl)-1,2,4-oxadiazole] |
| Inactive | Inactive | – | CCOc1ccccc1S(=O)(=O)[C@H]1C[C@@H](c2nc(-c3ccc(F)cc3)no2)C1 [Compound 73a] |
| >10 µM | – | – | CCOc1ccccc1S(=O)(=O)C1CN(c2nc(-c3ccc(F)cc3)no2)C1 [Compound 71] |
| – | – | >10 | O=S(=O)(c1cccc(F)c1)N1CC(c2nc(-c3ccsc3)no2)C1 [Compound 12, 5-(1-((3-Fluorophenyl)sulfonyl)azetidin-3-yl)-3-(thiophen-3-yl)-1,2,4-oxadiazole] |
| – | – | >10 | CCOc1ccccc1CN1CC(c2nc(-c3ccsc3)no2)C1 [Compound 31] |
| – | – | 4.8 | O=S(=O)(c1ccccc1F)N1CC(c2nc(-c3ccsc3)no2)C1 [Compound 11, 5-(1-((2-Fluorophenyl)sulfonyl)azetidin-3-yl)-3-(thiophen-3-yl)-1,2,4-oxadiazole] |
| – | – | >10 | O=S(=O)(c1cccn2ncnc12)N1CC(c2nc(-c3ccc(F)cc3)no2)C1 [Compound 129] |
| – | – | >10 | O=S(=O)(c1cccn2cnnc12)N1CC(c2nc(-c3ccc(F)cc3)no2)C1 [Compound 132] |
| Inactive | Inactive | – | Cc1ccc(S(=O)(=O)N2CC(c3nc(-c4ccsc4)no3)C2)cc1 [Compound 22, 3-(Thiophen-3-yl)-5-(1-tosylazetidin-3-yl)-1,2,4-oxadiazole] |
| >10 µM | – | – | CCOc1ccccc1S(=O)(=O)N1CC(c2nc(-c3ccc(F)cc3)cn2C)C1 [Compound 100] |

| SMILES | IC50 / EC50 [1] | Mode | IC50 / EC50 (EC50 for compounds of mode Act) [µM] |
| --- | --- | --- | --- |
| CCCCOc1ccccc1S(=O)(=O)N1CC(c2nc(-c3ccsc3)no2)C1 [Compound 28, 5-(1-((2-Butoxyphenyl)sulfonyl)azetidin-3-yl)-3-(thiophen-3-yl)-1,2,4-oxadiazole] | Inactive | Inactive | – |
